Measurements: article PMC3736091 (Molecular cancer therapeutics, 2013)
Where “and” joins values, the source holds several entries; their conditions need not be identical. Equal entries are not always repeated. Marks after values point to notes of the source that are not given here.

Key:
Body weight = format: in vivo, mice; conditions: for Maximum body weight loss: SW620 xenograft studies
SW620 cells = assay: Clonogenic survival assay, SW620; format: cell-based, human; conditions: for Enhancement factor: 1 μM KU59403
In short: (§1)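 Clonogenic assay in RPMI 1640 + 10% FBS, 37°C, 5% CO2, <30 passages; HCT116-N7 stably expresses HPV16 E6. Exponentially growing cells had 16 h exposure to cytotoxic (etoposide, doxorubicin or camptothecin; etoposide 1 μM for the bar data) ± test compound 1 μM in 0.5% DMSO, then were seeded for colonies. Survival was normalised to DMSO or inhibitor-alone control. Enhancement factor = survival cytotoxic alone ÷ survival combination, per experiment; 3 independent experiments.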

ATM [1] = target: T1, ATM (Homo sapiens, UniProt Q13315); assay: Enzyme inhibition, purified ATM; format: biochemical
T1 sequence (Q13315 whole entry): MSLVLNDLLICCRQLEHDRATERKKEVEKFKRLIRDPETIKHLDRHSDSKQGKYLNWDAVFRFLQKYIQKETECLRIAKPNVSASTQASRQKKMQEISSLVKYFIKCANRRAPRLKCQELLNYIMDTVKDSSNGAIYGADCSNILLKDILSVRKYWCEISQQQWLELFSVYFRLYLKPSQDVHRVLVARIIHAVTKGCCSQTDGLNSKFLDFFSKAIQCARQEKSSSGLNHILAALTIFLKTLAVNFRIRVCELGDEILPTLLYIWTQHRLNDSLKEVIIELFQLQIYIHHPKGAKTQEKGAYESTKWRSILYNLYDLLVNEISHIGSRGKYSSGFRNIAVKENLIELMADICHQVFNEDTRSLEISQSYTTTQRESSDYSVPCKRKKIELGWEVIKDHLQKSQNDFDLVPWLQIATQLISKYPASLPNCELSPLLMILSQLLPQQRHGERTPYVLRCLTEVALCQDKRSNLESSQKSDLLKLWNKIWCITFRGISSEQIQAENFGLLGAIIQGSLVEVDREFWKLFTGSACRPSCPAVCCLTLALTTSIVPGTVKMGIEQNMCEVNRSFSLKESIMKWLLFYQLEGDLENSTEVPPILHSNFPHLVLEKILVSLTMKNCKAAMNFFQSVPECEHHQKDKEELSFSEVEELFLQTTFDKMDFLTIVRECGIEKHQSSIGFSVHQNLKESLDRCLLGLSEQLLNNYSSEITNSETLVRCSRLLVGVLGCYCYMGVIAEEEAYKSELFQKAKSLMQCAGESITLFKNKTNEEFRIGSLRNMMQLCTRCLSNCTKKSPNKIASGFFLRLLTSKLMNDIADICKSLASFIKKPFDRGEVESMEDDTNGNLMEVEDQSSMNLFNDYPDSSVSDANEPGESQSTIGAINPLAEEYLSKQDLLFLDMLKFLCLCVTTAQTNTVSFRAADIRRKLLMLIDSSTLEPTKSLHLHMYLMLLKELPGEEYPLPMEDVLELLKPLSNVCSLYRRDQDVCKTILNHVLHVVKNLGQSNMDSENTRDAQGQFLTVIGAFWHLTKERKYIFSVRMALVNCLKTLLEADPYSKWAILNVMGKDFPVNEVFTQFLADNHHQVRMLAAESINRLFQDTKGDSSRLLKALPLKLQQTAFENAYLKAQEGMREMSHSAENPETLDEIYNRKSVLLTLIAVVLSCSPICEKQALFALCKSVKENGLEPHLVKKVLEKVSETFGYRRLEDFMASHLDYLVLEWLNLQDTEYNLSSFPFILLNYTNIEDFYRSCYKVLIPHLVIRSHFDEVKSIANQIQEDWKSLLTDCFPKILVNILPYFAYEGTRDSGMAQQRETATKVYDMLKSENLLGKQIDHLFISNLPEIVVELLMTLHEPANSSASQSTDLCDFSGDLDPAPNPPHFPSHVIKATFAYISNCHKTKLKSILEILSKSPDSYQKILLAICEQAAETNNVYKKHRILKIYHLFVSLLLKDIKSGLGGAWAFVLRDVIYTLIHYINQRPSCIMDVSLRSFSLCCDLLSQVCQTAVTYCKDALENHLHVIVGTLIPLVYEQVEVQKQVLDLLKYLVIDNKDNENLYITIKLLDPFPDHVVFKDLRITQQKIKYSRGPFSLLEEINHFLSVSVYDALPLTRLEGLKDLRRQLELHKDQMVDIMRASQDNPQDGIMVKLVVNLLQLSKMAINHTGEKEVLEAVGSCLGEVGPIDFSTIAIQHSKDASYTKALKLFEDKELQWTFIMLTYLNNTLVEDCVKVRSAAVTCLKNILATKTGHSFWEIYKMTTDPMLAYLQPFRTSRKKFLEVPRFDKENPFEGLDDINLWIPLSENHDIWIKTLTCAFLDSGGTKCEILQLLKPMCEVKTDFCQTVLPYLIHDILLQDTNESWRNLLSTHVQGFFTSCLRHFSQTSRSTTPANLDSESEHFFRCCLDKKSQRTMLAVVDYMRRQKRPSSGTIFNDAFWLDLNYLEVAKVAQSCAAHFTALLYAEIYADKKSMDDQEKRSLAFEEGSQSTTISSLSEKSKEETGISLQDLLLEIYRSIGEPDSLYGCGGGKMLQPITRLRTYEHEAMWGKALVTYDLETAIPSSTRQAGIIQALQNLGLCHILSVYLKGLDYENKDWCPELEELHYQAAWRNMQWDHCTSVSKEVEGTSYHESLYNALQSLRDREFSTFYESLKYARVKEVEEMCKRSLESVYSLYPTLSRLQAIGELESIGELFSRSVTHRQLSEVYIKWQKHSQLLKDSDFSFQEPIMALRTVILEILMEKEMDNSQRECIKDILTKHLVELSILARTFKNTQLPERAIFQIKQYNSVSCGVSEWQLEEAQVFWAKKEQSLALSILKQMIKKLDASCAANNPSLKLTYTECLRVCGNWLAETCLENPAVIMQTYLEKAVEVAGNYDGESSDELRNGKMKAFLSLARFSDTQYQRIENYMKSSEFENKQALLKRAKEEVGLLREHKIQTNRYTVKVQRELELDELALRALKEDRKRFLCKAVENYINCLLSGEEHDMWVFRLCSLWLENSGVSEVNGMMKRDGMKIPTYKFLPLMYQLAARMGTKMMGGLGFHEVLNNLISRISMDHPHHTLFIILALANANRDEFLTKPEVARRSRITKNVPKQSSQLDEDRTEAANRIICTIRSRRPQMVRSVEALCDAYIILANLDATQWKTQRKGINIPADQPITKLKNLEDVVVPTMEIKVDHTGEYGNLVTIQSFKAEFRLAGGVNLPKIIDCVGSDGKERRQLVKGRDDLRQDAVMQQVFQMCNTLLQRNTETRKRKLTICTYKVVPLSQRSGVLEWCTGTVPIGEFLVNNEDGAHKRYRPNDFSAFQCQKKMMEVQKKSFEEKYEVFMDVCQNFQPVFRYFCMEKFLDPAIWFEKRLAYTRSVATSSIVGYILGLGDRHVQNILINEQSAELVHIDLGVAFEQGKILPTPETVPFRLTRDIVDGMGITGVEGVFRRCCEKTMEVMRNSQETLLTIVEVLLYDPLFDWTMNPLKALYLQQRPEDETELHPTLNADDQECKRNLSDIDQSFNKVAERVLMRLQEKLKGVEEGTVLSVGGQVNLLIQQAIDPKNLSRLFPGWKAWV
In short: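 Enzymes were isolated from HeLa cells: ATM plus DNA-PK, PI3K, ATR, PI4K and mTOR. Activity was measured across increasing test compound concentrations. IC50 was calculated from sigmoid plots of inhibitor concentration versus activity. Values are the mean of five independent experiments.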

[2] = target: ATM activity in HCT116 cells (Homo sapiens, UniProt Q13315); assay: Inhibition of IR-induced ATM activity, HCT116; format: cell-based; conditions: 1 μM
Chain of ATM activity in HCT116 cells (Q13315 whole entry): as above

MDA-MB-231 cells = assay: Clonogenic survival assay, MDA-MB-231; format: cell-based, human; conditions: MDA-MB-231, etoposide 1 μM + KU59403 1 μM (Figure 1D)
In short: as §1

[3] = target: ATM activity in SW620 cells (Homo sapiens, UniProt Q13315); assay: Inhibition of cellular ATM activity, SW620; format: cell-based; conditions: 1 μM
Chain of ATM activity in SW620 cells (Q13315 whole entry): as above

LoVo cells = assay: Clonogenic survival assay, LoVo; format: cell-based, human; conditions: for Enhancement factor / % Survival Cytotoxic + KU59403: LoVo; for Enhancement factor: 1 μM KU59403
In short: as §1

[4] = Plasma and tumour concentrations in SW620 tumour-bearing nude mice; format: in vivo
In short: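 Female CD-1 nude mice carried SW620 s.c. flank xenografts (1×10^7 cells) of ~650 mm³. Test compound was given at 50 mg/kg i.p. in equimolar phosphoric acid/saline, pH 4. The comparator ATM inhibitor was given at 10 mg/kg i.p. in phosphoric acid, 5% DMSO, 10% encapsin, pH 4. Dosing volume was 10 ml/kg. Plasma and tumour were sampled at 1 and 4 h and analysed by HPLC; the tumour detection limit was 0.5 μM.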

[5] = Plasma and tissue concentrations in Balb/C mice; format: in vivo; conditions: 25 mg/kg i.v., female Balb/C mice, at 4 hr
In short: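 Female Balb/C mice (non-tumour-bearing) received 25 mg/kg i.v. (10 ml/kg) in equimolar phosphoric acid/saline, pH 4. At time points to 4 h, mice were bled by terminal cardiac puncture. Plasma was stored at −20 °C; brain, liver, spleen and lung were snap frozen and homogenised in PBS (1:3 w/v). Samples underwent HPLC against a plasma standard curve (0.05-10 μg/ml); tissue was quantified by method of addition. n = 3 mice per time point.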

human tumour cell lines [6] = assay: Concentration needed for in vitro chemo- and radio-sensitisation; format: cell-based
HCT116 cells = assay: Clonogenic survival assay, HCT116; format: cell-based, human; conditions: HCT116, etoposide 1 μM + KU59403 1 μM (Figure 1D)
In short: as §1

HCT116-N7 cells = assay: Clonogenic survival assay, HCT116-N7; format: cell-based, human; conditions: HCT116-N7, etoposide 1 μM + KU59403 1 μM (Figure 1D)
In short: as §1

HCT116-N7 xenografts = assay: Anti-tumour efficacy, HCT116-N7 xenografts; format: in vivo, mice
[7] = tested on: ATM activity in MDA-MB231 cells; assay: Inhibition of IR-induced ATM activity, MDA-MB231; format: cell-based, human; conditions: 1 μM
SW620 xenografts = assay: Anti-tumour efficacy, SW620 xenografts; format: in vivo, mice
human tumour cell lines [8] = conditions: cited from earlier work
ATR = ATR (Homo sapiens, UniProt Q13535); conditions: read-out: Enzyme IC50 ATR; purified enzyme; data previously reported; cited from earlier work
ATM [9] = target: T1, ATM; conditions: read-out: Enzyme IC50 ATM; purified enzyme; data previously reported; cited from earlier work
[10] = KU59403 12.5 mg/kg 2× daily ×5 alone
[11] = KU59403 25 mg/kg daily ×5 alone
[12] = etopophos + KU59403 6 mg/kg 2× daily ×5
[13] = etopophos + KU59403 12.5 mg/kg 1× daily ×5 5 hr post
[14] = etopophos + KU59403 12.5 mg/kg 1× daily ×5 concurrent
[15] = etopophos + KU59403 12.5 mg/kg 2× daily ×5
[16] = etopophos + KU59403 25 mg/kg 2× daily ×5
[17] = irinotecan + KU59403 25 mg/kg daily ×5
[18] = etopophos 11.35 mg/kg i.p. daily ×5 + KU59403 25 mg/kg i.p. twice daily for 5 days
[19] = etopophos (equivalent to 10 mg/kg etoposide) daily ×5 alone

In the case of `CN1CCN(CCC(=O)Nc2ccc3c(c2)Sc2cccc(-c4cc(=O)cc(N5CCOCC5)o4)c2S3)CC1` [KU59403], the “Nadir % Starting Body weight” value (Body weight; [10]) is reported as 100%, the “Nadir % Starting Body weight” value (Body weight; [11]) is reported as 99.7% and the “Maximum body weight loss” value (Body weight; combination of KU59403 and etopophos) is reported as 7%. For the same compound, the “Nadir % Starting Body weight” value (Body weight; [12]) was 96.9%, the “Nadir % Starting Body weight” value (Body weight; [13]) was 94.3% and the “Nadir % Starting Body weight” value (Body weight; [14]) was 96.5%. For the same compound, the “Nadir % Starting Body weight” value (Body weight; [15]) was 94.9%, the “Nadir % Starting Body weight” value (Body weight; [16]) was 93.3% and the “Maximum body weight loss” value (Body weight; given as a single agent) was less than 2%. For the same compound, the “Nadir % Starting Body weight” value (Body weight; [17]) was 100%, the “% Survival Cytotoxic + KU59403” value (SW620 cells; SW620, camptothecin 10 nM + 1 μM KU59403, 16 hr) was 0.71 ± 0.35 % and the Enhancement factor (SW620 cells; SW620, camptothecin 10 nM) was 4 and 4.3 ± 2.8. For the same compound, the “% Survival Cytotoxic + KU59403” value (SW620 cells; SW620, doxorubicin 10 nM + 1 μM KU59403, 16 hr) was 17 ± 0.2 %, the Enhancement factor (SW620 cells; SW620, doxorubicin 10 nM) was 2.9 ± 0.6 and the “% Survival Cytotoxic + KU59403” value (SW620 cells; SW620, doxorubicin 100 nM + 1 μM KU59403, 16 hr) was 0.01 ± .001%. For the same compound, the Enhancement factor (SW620 cells; SW620, doxorubicin 100 nM) was 1.8 ± 0.7, the “% Survival Cytotoxic + KU59403” value (SW620 cells; SW620, etoposide 100 nM + 1 μM KU59403, 16 hr) was 35 ± 12 % and the Enhancement factor (SW620 cells; SW620, etoposide 100 nM) was 2.9 ± 1.5. For the same compound, the “% Survival Cytotoxic + KU59403” value (SW620 cells; SW620, etoposide 1 μM + 1 μM KU59403, 16 hr) was 0.41 ± 0.23 %, the “Enhancement of etoposide cytotoxicity” value (SW620 cells; SW620, etoposide 1 μM + KU59403 1 μM (Figure 1D)) was 11.9 ± 4.7 fold and 12 fold and the Enhancement factor (SW620 cells; SW620, etoposide 1 μM) was 12 ± 7. The “% survival, inhibitor alone” value (SW620 cells; SW620 cells, KU59403 1 μM alone, 16 hr) was 91± 6%, the “Specificity for ATM over other members of the PI3K (PIKK) family tested” value (ATM [1]) was “at least 1000 fold” and the “Inhibition of IR-induced ATM activity” value [2] was greater than 50%. For the same compound, the “Enhancement of etoposide cytotoxicity” value (MDA-MB-231 cells) was 3.8 ± 1.8 fold, the “Inhibition of ATM activity” value [3] was greater than 50% and the “% survival, inhibitor alone” value (LoVo cells; LoVo cells, KU59403 1 μM alone, 16 hr) was 88± 7%. For the same compound, the Enhancement factor (LoVo cells; camptothecin 10 nM) was 7 and 6.9 ± 3.8, the “% Survival Cytotoxic + KU59403” value (LoVo cells; doxorubicin 10 nM + 1 μM KU59403, 16 hr) was 16 ± 6.9 % and the Enhancement factor (LoVo cells; doxorubicin 10 nM) was 3.2 ± 1. For the same compound, the “% Survival Cytotoxic + KU59403” value (LoVo cells; doxorubicin 100 nM + 1 μM KU59403, 16 hr) was 0.35 ± 0.04 %, the Enhancement factor (LoVo cells; doxorubicin 100 nM) was 6.1 ± 2.1 and the “% Survival Cytotoxic + KU59403” value (LoVo cells; etoposide 100 nM + 1 μM KU59403, 16 hr) was 18 ± 0.5 %. For the same compound, the Enhancement factor (LoVo cells; etoposide 100 nM) was 3.3 ± 0.4, the “% Survival Cytotoxic + KU59403” value (LoVo cells; etoposide 1 μM + 1 μM KU59403, 16 hr) was 1.1 ± 0.2 % and the Enhancement factor (LoVo cells; etoposide 1 μM) was 3.8 ± 1.5. The “Time plasma concentration maintained” value ([4]; 50 mg/kg i.p., SW620-bearing nude mice) was “at least 4 hours”, the Tumour concentration ([4]; 50 mg/kg i.p., SW620 xenograft, 4 hour time point) was 1.9 µM and the Plasma concentration ([4]; single dose 50 mg/kg i.p., SW620-bearing nude mice, 1 and 4 hours) was 5 µM. The Plasma concentration [5] was “less than 0.1 μM”, the “Concentration at which an effective chemo-sensitiser” value (human tumour cell lines [6]) was 1 µM and the “Enhancement of etoposide cytotoxicity” value (HCT116 cells) was 2.3 ± 1.6 fold. For the same compound, the “Enhancement of etoposide cytotoxicity” value (HCT116-N7 cells) was 3.8 ± 2.5 fold, the “Increase in etopophos-induced tumour growth delay” value (HCT116-N7 xenografts; KU59403 25 mg/kg twice daily, HCT116-N7 xenografts) was 3 fold and the “Enhancement of etopophos activity” value (HCT116-N7 xenografts; [18]) was 300%. The “Etopophos-induced tumour growth delay” value (HCT116-N7 xenografts; [18]) was 8.5 days, the “Inhibition of IR-induced ATM activity” value [7] was “approximately 50%” and the “Delay” value (SW620 xenografts; [10]) was 0.5 days. For the same compound, the “Time to RTV4” value (SW620 xenografts; [10]) was 7 days, the “Delay” value (SW620 xenografts; [11]) was 5.5 days and the “Time to RTV4” value (SW620 xenografts; [11]) was 12 days. For the same compound, the “Increase in etopophos-induced tumour growth delay” value (SW620 xenografts; KU59403 25 mg/kg twice daily, SW620 xenografts) was 3 fold, the “Delay” value (SW620 xenografts; [12]) was 5.5 days and the “Enhancement (%)” value (SW620 xenografts; [12]) was 38%. For the same compound, the “Time to RTV4” value (SW620 xenografts; [12]) was 12 days, the “Delay” value (SW620 xenografts; [13]) was 3.5 days and the “Time to RTV4” value (SW620 xenografts; [13]) was 10 days. For the same compound, the “Delay” value (SW620 xenografts; [14]) was 10 days, the “Enhancement (%)” value (SW620 xenografts; [14]) was 150% and the “Time to RTV4” value (SW620 xenografts; [14]) was 16.5 days. For the same compound, the “Delay” value (SW620 xenografts; [15]) was 8.5 days, the “Enhancement (%)” value (SW620 xenografts; [15]) was 113 ^§ % and the “Time to RTV4” value (SW620 xenografts; [15]) was 15 days. For the same compound, the “Delay” value (SW620 xenografts; [16]) was 11.5 days, the “Time to RTV4” value (SW620 xenografts; [16]) was 18 days and the “Enhancement (%)” value (SW620 xenografts; etopophos + KU59403 25 mg/kg 2× daily ×5, 25 mg/kg) was 190 ^* %. The “Delay” value (SW620 xenografts; [17]) was 19.5 days, the “Time to RTV4” value (SW620 xenografts; [17]) was 26 days and the “Enhancement (%)” value (SW620 xenografts; irinotecan + KU59403 25 mg/kg daily ×5, 25 mg/kg) was 144% and 144 ^* %.

In the case of `C[C@@H]1CN(CC(=O)Nc2ccc3c(c2)Cc2cccc(-c4cc(=O)cc(N5CCOCC5)o4)c2S3)C[C@H](C)O1` [KU-600019], the “Concentration needed to induce in vitro chemo- and radio-sensitisation” value (human tumour cell lines [8]) is listed as 3 µM.

In the case of `O=c1cc(N2CCOCC2)oc2c(-c3ccccc3)cccc12` [LY294002], the IC50 (ATR) is given as 100 µM and the IC50 (ATM [9]) is given as greater than 100 µM.

With `COc1cc([C@@H]2c3cc4c(cc3[C@@H](O[C@@H]3O[C@@H]5CO[C@@H](C)O[C@H]5[C@H](O)[C@H]3O)[C@H]3COC(=O)[C@H]23)OCO4)cc(OC)c1OP(=O)(O)O` [etopophos, Etoposide phosphate, reference compound] the “Nadir % Starting Body weight” value (Body weight; [19]) was 98.6%, the “Maximum body weight loss” value (Body weight; given as a single agent) was less than 2% and the “Median time to RTV4” value (HCT116-N7 xenografts; etopophos 11.35 mg/kg i.p. daily for 5 days alone) was 5.5 days. The “Delay” value (SW620 xenografts; [19]) was 4 days and the “Time to RTV4” value (SW620 xenografts; [19]) was 10.5 days.
